Published values collected from several papers.
ABL1 Y253F: Tyrosine-protein kinase ABL1 (ABL1, Homo sapiens, UniProt P00519, Y253F)
EP300: Histone acetyltransferase p300 (EP300, Homo sapiens, UniProt Q09472)
RIOK1: Serine/threonine-protein kinase RIO1 (RIOK1, Homo sapiens, UniProt Q9BRS2)

Compound | target | test | setting | endpoint | value
COc1cc(-c2cc(-c3ccc(N4CCNCC4)cc3)cnc2N)cc(OC)c1OC | ABL1 Y253F | enzyme activity, inhibitor | 1 µM | inhibition | 95%
Cc1cc(NC(=O)c2cccc3cc(-c4cccc5[nH]nc(N)c45)ccc23)ccc1F | Tyrosine-protein kinase ABL1 (ABL1, Homo sapiens, UniProt P00519) | enzyme activity, inhibitor | 0.1 µM | activity vs control | 85%
C[S+]([O-])c1ccc(-c2nc(-c3ccncc3)c(-c3ccc(F)cc3)[nH]2)cc1 (centres unmarked) | EP300 | thermal stability, DSF | 10 µM | ΔTm | 0.35 °C
Cc1ccc(C(=O)Nc2ccc(CN3CCN(C)CC3)c(C(F)(F)F)c2)cc1C#Cc1cnc2cccnn12 | RIOK1 | enzyme activity, inhibitor | 23.5 nM | remaining activity | 98%
Oc1ccc(-c2nc(-c3ccncc3)c(-c3ccc(F)cc3)[nH]2)cc1 | EP300 | thermal stability, DSF | 10 µM | ΔTm | 0.33 °C
NS(=O)(=O)c1ccc(Nc2nc(-c3ccc(F)cc3)c3ccccc3n2)cc1 | EP300 | binding, competition with immobilised ligand | 1 µM | remaining binding | 62%
Nc1ncnc2c1ncn2[C@@H]1O[C@H](CSCC[C@H](N)C(=O)O)[C@@H](O)[C@H]1O | Protein arginine N-methyltransferase 6 (PRMT6, Homo sapiens, UniProt Q96LA8) | thermal stability, DSF | 100 µM | ΔTm | 8.4 °C
Nc1ncnc2occ(-c3ccc(NC(=O)Nc4cc(C(F)(F)F)ccc4F)cc3)c12 | RIOK1 | cell-free assay, inhibitor | 20 µM | remaining signal | 89%
Oc1cccc(Nc2nc(-c3ccc(F)cc3F)cs2)c1 | Androgen receptor (AR, Homo sapiens, UniProt P10275) | cell-free assay | 10 µM | inhibition | 26.5%
c1ccc([C@H]2O[C@H]2c2ccccc2)cc1 | Epoxide hydrolase 1 (EPHX1, Homo sapiens, UniProt P07099) | enzyme activity, substrate | pH 9 | Km | 141 µM
Cc1cnc(NC2CCOCC2)nc1-n1cnc(C(=O)NC(CN)c2cc(F)cc(Cl)c2)c1 (centres unmarked) | ABL1 Y253F | enzyme activity, inhibitor, radiometric | 1 µM | remaining activity | 102%
